Bioassay records deposited in PubChem BioAssay by Sanford-Burnham Center for Chemical Genomics.
Mdm2-MdmX inh = disrupts the human Mdm2-MdmX interaction. O15151+Q00987. SaOS-2 split-luciferase Mdm2/MdmX complementation, luminescence. inhibition, % at 8 µM. actives 3% (n = 330,000). AID 485346;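 active means inhibition of at least 50% at 8 µM in the primary screen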
Apaf1 inhib = inhibitors of human Apaf-1 apoptosome; inhibition, % at 20 µM; reconstituted apoptosome caspase-3 activity, DEVD-Rh110 fluorescence; O14727; AID 489030; actives 0.71% (n = 330,000); active means inhibition of at least 40% at 20 µM;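 further: plate controls were DMSO wells for no effect and DEVD-CHO caspase inhibitor wells for full effect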
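Material: reconstituted apoptosome with Apaf-1, cytochrome c, caspase-9, procaspase-3, dATP. Technique: Rh110 fluorescence intensity. Buffer or medium: pH 7.5 Hepes buffer with CHAPS, BSA, DTT. Times: 30 min plus 50 min, RT.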
CHOP UPR activ = apoptotic UPR (CHOP) activation; CHO-CHOP luciferase reporter, luminescence; percent of tunicamycin response over DMSO baseline; activation, % at 10 µM; actives 0.34% (n = 330,000); AID 449763;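 active means at 10 µM dose, activation of 40% or more, normalized to positive control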;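 further: 100% = tunicamycin at 10 µg/mL and 0% = DMSO alone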
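Test system: CHO CHOP reporter cells. Input: 500 CHO-CHOP cells per well. Medium: F12 with 10% FBS. Technique: luciferase luminescence. Measure: percent activation relative to tunicamycin control. Dosing: 10 µM compound, 0.5% DMSO. Timing: 16-18 h cell attachment, then 6 h compound exposure, 37 °C.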
UBC13 inh = inhibitors of human UBC13 polyubiquitin chain formation | AID 485273 | P61088 | TR-FRET | inhibition, % at 20 µM | actives 0.47% (n = 330,000); in the data active means inhibition above about 45%, passing the limit was not always enough
Target sequence (P61088 whole entry, looked up): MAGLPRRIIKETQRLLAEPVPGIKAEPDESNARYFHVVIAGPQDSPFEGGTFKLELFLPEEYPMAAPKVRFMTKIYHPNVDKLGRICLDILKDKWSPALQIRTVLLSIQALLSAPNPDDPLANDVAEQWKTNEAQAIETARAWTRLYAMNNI
XBP1 UPR activ = adaptive UPR (XBP1) activation; CHO-XBP1 luciferase reporter, IRE1-XBP1 UPR activation, luminescence; percent of tunicamycin response, DMSO as zero; activation, % at 20 µM; actives 0.33% (n = 330,000);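 active means versus positive control, 20 µM dose yields 30% or more activation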;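 further: 100% = tunicamycin at 10 µg/mL and 0% = DMSO only wells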
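Material: CHO-XBP1 cells stably carrying IRE1-XBP1-driven luciferase reporter | Medium: F12 with 10% serum | Compound dosing: 20 µM single concentration, DMSO 1% | Incubation: Overnight seeding at 37 °C, 6 h compound treatment at 37 °C | Detection: Steady-Glo luminescence read | Read-out basis: % activation of reporter signal versus tunicamycin and DMSO controls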
Casp3 UBC13 ctr = inhibits human caspase-3 in UBC13 counter-screen | shares compounds with UBC13 inh | AID 488856 | inhibition, % at 20 µM | Recombinant caspase-3, Caspase-Glo 3/7 luminescence, 60 min | actives 4% (n = 1,400);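 active means mean inhibition across replicates above about 26%, limit read from the data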;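 further: plate controls were DMSO with caspase-3 for no effect and DMSO wells lacking enzyme for full effect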
Target sequence (P42574 whole entry, looked up): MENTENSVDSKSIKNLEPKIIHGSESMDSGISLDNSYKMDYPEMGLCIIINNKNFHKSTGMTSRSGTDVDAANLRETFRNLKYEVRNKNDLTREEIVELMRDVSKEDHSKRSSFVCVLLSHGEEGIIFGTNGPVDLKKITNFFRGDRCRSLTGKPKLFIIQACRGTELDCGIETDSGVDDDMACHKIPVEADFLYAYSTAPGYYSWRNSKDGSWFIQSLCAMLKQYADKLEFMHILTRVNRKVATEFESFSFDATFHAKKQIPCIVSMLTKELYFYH
UBC13 conf = confirmation of human UBC13 polyubiquitin inhibitors. shares compounds with UBC13 inh. UBC13 polyubiquitination, TR-FRET, biochemical. inhibition, % at 10 µM. actives 68% (n = 1,400). AID 488859; in the data active means inhibition above about 45%
Mdm2 MdmX conf = confirmation of human Mdm2/MdmX interaction inhibitors. actives 55% (n = 10,000). Mdm2-MdmX binding, luminescent assay. inhibition, % at 8 µM. AID 489028. shares compounds with Mdm2-MdmX inh; in the data active means inhibition above about 40%
Full FLuc ctr = full-length luciferase inhibition in Mdm2/MdmX counter-screen; inhibition, % at 8 µM; SaOS-2 full-length luciferase counterscreen, luminescence; actives 77% (n = 6,200); AID 504607; shares compounds with Mdm2-MdmX inh;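 active means mean inhibition at 8 µM reaching about 37%, which flags the compound as non-specific, limit read from the data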;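 further: p53-null SaOS-2 cells with luciferase driven by a doxycycline-inducible promoter; compound on cells about two nights before reading with doxycycline added after day one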
Apaf-1 inh conf = Apaf-1 inhibition, single-dose confirmed; shares compounds with Apaf1 inhib; reconstituted apoptosome, caspase-3 DEVD-Rh110 fluorescence; inhibition, % at 20 µM; actives 25% (n = 1,800); AID 504614;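 active means mean inhibition of at least 40% at 20 µM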;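 further: plate controls were DMSO wells for no effect and DEVD-CHO caspase inhibitor control wells for full effect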
Rh110 quench = interferes with Rh110 fluorescence, flagging false Apaf-1 inhibitors; shares compounds with Apaf1 inhib; Rh110 fluorescence interference, quenched caspase reaction; activation (fluorescence interference), % at 20 µM; 1,800 tested, under 10 active; AID 504615;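 active means signal rise of 40% or more at 20 µM, treated as a fluorescence artifact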
Apaf1 inh interf = Apaf-1 inhibitor counter-screen fluorescence artifact; shares compounds with Apaf1 inhib; fluorescence interference counterscreen, Apaf-1 assay format; 460 tested, under 10 active; IC50, µM; AID 588538; call rule not given here
* = called active by the depositor; . = no result given. A selection: hits, their analogues and other compounds. The true share with any hit is near 4.1%.

SMILES	Mdm2-MdmX inh	Apaf1 inhib	CHOP UPR activ	UBC13 inh	XBP1 UPR activ	Casp3 UBC13 ctr	UBC13 conf	Apaf-1 inh conf	Rh110 quench	others
N=c1n(Cc2ccccc2)c2ccccc2n1CC(O)COc1ccc(Cl)cc1Cl (stereo unspecified)	100*	52*	24	65*	3	0	91*	38	-18	Mdm2 MdmX conf=100*;Full FLuc ctr=61*
COc1ccc2ccccc2c1CNC(C)c1ccccc1 (stereo unspecified)	26	0	0	2	-4	.	.	.	.
COc1ccc(-n2nc(C(=O)NCC(=O)Nc3cccc(NC(C)=O)c3)c3ccccc3c2=O)cc1	10	-5	-1	4	-3	.	.	.	.
CN(C)CCCN1c2ccccc2CCc2ccccc21	7	3	-2	8	-2	.	.	.	.
c1ccc2c(C[C@@H]3CNCCN3CC3CCCCC3)cccc2c1	49	44*	1	60*	-3	2	58*	8	9
CCN1CCN(Cc2ccc(NC(=O)c3cc(NC(=O)C(=O)c4c[nH]c5ccccc45)cc(OC)c3)cc2C(F)(F)F)CC1	99*	41*	7	55*	9	-4	76*	24	1	Mdm2 MdmX conf=20
CCOC(=O)C1=C(c2ccccc2)NC(N)=NC1c1ccc(OCc2ccc(C(=O)OC)cc2)cc1 (stereo unspecified)	100*	61*	2	55*	12	-4	92*	62*	-8	Mdm2 MdmX conf=35;Full FLuc ctr=72*;Apaf1 inh interf=>100
Cc1ccc(C(=O)NNC(=O)C2CCN(S(=O)(=O)c3ccc(Cl)cc3)CC2)cc1	-1	2	1	40	-2	.	.	.	.
C#CCOCCOCCOCCNc1nc(N2CCN(C(=O)C([C@@H](C)O)n3cc([C@@H](N)CCCCN)nn3)CC2)nc(N2CCN(C(=O)[C@H](CO)n3cc([C@@H](N)C(C)C)nn3)CC2)n1 (stereo partly specified)	-12	53*	1	105*	4	-5	111*	8	3
Cn1cc(C(=O)N2CCc3ccccc32)cn1	-12	-3	4	0	5	.	.	.	.
CCN(CC)CCOC(=O)c1ccc(N/C=C(/C#N)c2nc(-c3ccc4c(c3)OCO4)cs2)cc1	22	60*	0	108*	-1	1	132*	63*	4	Apaf1 inh interf=>100
CCc1ccc(OCC(O)CN2CCC(CN3C(=O)c4cccc5cccc(c45)C3=O)CC2)cc1 (stereo unspecified)	77*	42*	2	61*	2	4	65*	13	-10	Mdm2 MdmX conf=33;Full FLuc ctr=61*
CCOC(=O)C1CCCN(C(=O)CNC(=O)c2ccc(Br)o2)C1 (stereo unspecified)	-9	12	2	-6	-2	.	.	.	.
COc1ccc(Cc2nc3ccc(C(=O)N(C)C(C)c4ccon4)cc3o2)cc1 (stereo unspecified)	8	13	-1	-7	3	.	.	.	.
COc1cc(OC)c2c(-c3ccccc3)cc(=O)oc2c1C(CCN1CCCCC1)c1ccc(N(C)C)cc1 (stereo unspecified)	79*	54*	3	51*	16	-1	18	25	0	Mdm2 MdmX conf=16
CCCCCc1cc(=O)oc2c(C(CCN3CCCC(C)C3)c3cc(OC)c(OC)c(OC)c3)c(OC)cc(OC)c12 (stereo unspecified)	100*	60*	21	67*	10	0	40	18	7	Mdm2 MdmX conf=52*;Full FLuc ctr=43*
CC(=O)N(CCCNC(=O)c1ccccc1)C(=O)c1ccccc1	-13	2	0	12	1	.	.	.	.
Cn1c(=O)n(C)c2cc(N3CCOCC3)c(NC(=O)c3cccc(Cl)c3)cc21	32	1	1	3	-3	.	.	.	.
CCCCCCCCCC[N+](C)(C)CC/C=C1/c2ccccc2Sc2ccc(Cl)cc21	83*	81*	0	107*	3	-2	119*	88*	36	Mdm2 MdmX conf=76*;Full FLuc ctr=19;Apaf1 inh interf=>100
CSc1ccccc1C(=O)N1CCC2(CC1)CC(=O)c1ccccc1O2	32	-1	-1	6	-1	.	.	.	.
Cc1ncc(CO)c(/C=N/NC(=O)c2ccc(O)cc2)c1O	-34	-2	1	-5	-5	.	.	.	.
O=C(CN(CCc1ccccc1)C(=O)CNS(=O)(=O)c1ccc(F)cc1)NCC1CCCO1 (stereo unspecified)	7	-12	1	-2	-2	.	.	.	.
COC(=O)Nc1sc2c(c1C(=O)NC1CC1)CCCCCC2	-9	-11	0	3	-3	.	.	.	.
